Results: ChEMBL document CHEMBL4145615, “Indolyl Azaspiroketal Mannich Bases Are Potent Antimycobacterial Agents with Selective Membrane Permeabilizing Effects and in Vivo Activity” (J Med Chem, 2018)
In brackets after ≈: the same amount, converted by molar mass.

What was measured:
Mus musculus [1] = assay: Acute toxicity in BALB/c mouse at 100 mg/kg administered via oral gavage for 3 days measured over 7 days; format: organism-based; conditions: in vivo, 168 h
Outline: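 BALB/c mice, 3 per group, oral gavage at 100 mg/kg in 200 μL of equal volumes PEG400 and 5% glucose. Dosed on three consecutive days, then monitored 7 days. Euthanized by CO2 and examined for gross pathological changes.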

[2] = Ratio of drug level in CD1 mouse lung to plasma at 25 mg/kg, po administered as single dose measured at 5 hrs post dose by LC/MS-MS analysis; format: ADME, organism-based
Outline: (§1)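 Blood taken at 30 min, 1, 3, 5 h and plasma separated by centrifugation. Lungs taken at 5 h and homogenized in ~5 volumes PBS. Levels measured by LC/MS-MS after acetonitrile/methanol protein precipitation with verapamil internal standard. AUC and Cmax calculated from mean concentrations.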

[3] = Drug uptake in lungs of CD1 mouse at 25 mg/kg, po administered as single dose measured at 5 hrs post dose by LC/MS-MS analysis; format: ADME, organism-based; conditions: lung, read-out: Drug uptake
Outline: as §1, with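 “Uninfected CD-1 mice (n=2 per compound), single oral dose 25 mg/kg as a solution in 5% DMA/65% PEG300/30% D5W. Blood” for “Blood”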

Mus musculus [4] = assay: AUC in CD1 mouse at 25 mg/kg, po administered as single dose by LC/MS-MS analysis; format: ADME, organism-based; conditions: in vivo
Outline: as §1, with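 “Uninfected CD-1 mice (n=2 per compound), single oral dose 25 mg/kg as a solution in 5% DMA/65% PEG300/30% D5W. Blood” for “Blood”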

[5] = system: Mycobacterium tuberculosis; assay: Antimycobacterial activity against Mycobacterium tuberculosis H37Rv ATCC 27294 after 7 days by broth dilution method; format: functional; conditions: H37Rv ATCC 27294, 168 h
[6] = Hemolytic activity against human RBC after 1 hr; format: ADME, cell-based, Erythrocyte; conditions: red blood cells (erythrocytes)
Outline: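 Human red blood cells were exposed to the test compound at a range of concentrations in phosphate-buffered saline for 1 h at 37°C. Hemolysis was referenced to 2% Triton X-100, taken as 100% hemolysis. The value reported is the concentration that lyses 50% of RBCs.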

[7] = Drug uptake in lung of Mycobacterium tuberculosis H37Rv infected BALB/c mouse at 100 mg/kg administered 6 days per week for 4 weeks via oral gavage; format: ADME, organism-based; conditions: in vivo, read-out: Drug uptake
[8] = Cmax in CD1 mouse at 25 mg/kg, po administered as single dose by LC/MS-MS analysis; format: ADME, organism-based; parameters: dose 25 mg/kg, route oral; conditions: in vivo
Outline: as §1, with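 “Uninfected CD-1 mice (n=2 per compound), single oral dose 25 mg/kg as a solution in 5% DMA/65% PEG300/30% D5W. Blood” for “Blood”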

Mus musculus [9] = assay: Toxicity in CD1 mouse at 25 mg/kg, po administered as single dose by LC/MS-MS analysis; format: organism-based; conditions: in vivo
Outline: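 Uninfected CD-1 mice (n=2 per compound) received a single oral 25 mg/kg dose as a solution in 5% DMA/65% PEG300/30% D5W. Tail-bleed blood was taken at 30 min, 1, 3 and 5 h and spun to plasma. Lungs were taken at 5 h and homogenized in about 5 volumes of PBS. Samples were acetonitrile/methanol-precipitated with verapamil internal standard and quantified by LC-MS/MS against standard curves in drug-free CD1 plasma.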

[10] = Plasma concentration in CD1 mouse at 25 mg/kg, po administered as single dose measured at 5 hrs post dose by LC/MS-MS analysis; format: ADME, organism-based
Outline: as §1, with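 “Uninfected CD-1 mice (n=2 per compound), single oral dose 25 mg/kg as a solution in 5% DMA/65% PEG300/30% D5W. Blood” for “Blood”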

[11] = Half life in rat liver microsomes at 1 uM preincubated for 5 mins followed by NADPH addition measure up to 45 mins by LC-MS analysis; format: ADME, microsome; conditions: 0.75 h
Outline: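 Male rat liver microsomes, incubated 45 min at 37°C. Half-life reported as mean ± SD.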

With CCCCCCCCn1cc(CN2CCC3(CC2)OCCO3)c2ccc(OC)cc21 the Activity (Mus musculus [1]) was “Non-Toxic”, the Kp at 5 h [2] was 14.2 and the concentration at 5 h [3] was 468 ng/g. The AUC (Mus musculus [4]) was 173 ng·h/mL, the MIC50 [5] was 1.2 µM (≈ 0.498 µg/mL) and the MIC90 [5] was 2.3 µM (≈ 0.954 µg/mL). For the same compound, the HC50 at 1 h [6] was 75 µM, the concentration [7] was 1000 nM and the Cmax [8] was 42 ng/mL. The Activity (Mus musculus [9]) was “Non-Toxic”, the concentration at 5 h [10] was 33 ng/mL and the t1/2 [11] was 17.4 min.
